Values belong to the molecule of their own block, whether it stands above or below them.
Assays:
[1] = target: T1, Polyunsaturated fatty acid 5-lipoxygenase (Rattus norvegicus, UniProt P12527); assay: Inhibition of 5-lipoxygenase in rat RBL-1 cells; type: cell-based
T1 sequence (P12527 whole entry): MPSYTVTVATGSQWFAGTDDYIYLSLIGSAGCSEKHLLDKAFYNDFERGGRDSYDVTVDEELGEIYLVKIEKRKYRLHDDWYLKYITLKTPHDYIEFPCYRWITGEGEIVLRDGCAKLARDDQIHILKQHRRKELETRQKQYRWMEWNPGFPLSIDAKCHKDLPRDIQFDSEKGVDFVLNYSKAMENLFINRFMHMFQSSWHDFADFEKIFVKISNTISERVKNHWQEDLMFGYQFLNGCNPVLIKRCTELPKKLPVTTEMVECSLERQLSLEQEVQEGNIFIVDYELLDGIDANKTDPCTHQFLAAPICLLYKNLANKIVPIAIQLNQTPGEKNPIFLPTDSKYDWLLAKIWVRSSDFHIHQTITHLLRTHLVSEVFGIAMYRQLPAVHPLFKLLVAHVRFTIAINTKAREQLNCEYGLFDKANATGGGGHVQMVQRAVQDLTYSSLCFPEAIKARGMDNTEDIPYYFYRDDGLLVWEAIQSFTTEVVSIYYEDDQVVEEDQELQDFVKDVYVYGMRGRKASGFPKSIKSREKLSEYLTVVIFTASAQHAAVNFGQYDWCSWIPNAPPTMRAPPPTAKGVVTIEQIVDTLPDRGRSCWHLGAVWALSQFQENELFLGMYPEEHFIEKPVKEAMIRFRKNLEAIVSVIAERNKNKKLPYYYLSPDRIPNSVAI
Procedure, shortened: (§1)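 It was preincubated 5 min at 25 °C with compound or vehicle (2% DMSO) in 0.5 mL of 50 mM KH2PO4, 50 µM ATP, pH 7.0, then substrate was added. Inhibition was taken as the ratio of substrate remaining without versus with inhibitor. IC50 was obtained by linear regression of % inhibition against log concentration.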

[2] = In vitro methemoglobin Induction at 10e-4 M in lysed human red blood cells; type: functional
Procedure, shortened: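 Human red blood cells were lysed, and conversion of their hemoglobin to methemoglobin was followed spectrophotometrically in vitro.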

Mus musculus [3] = species on record: Mus musculus; assay: In vitro inhibition of zymosan-stimulated release of Leukotriene C4 from intact mouse peritoneal macrophages following 60-min pretreatment/[…]; type: functional
Procedure, shortened: (§2)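 Mouse peritoneal macrophages collected by lavage, isolated by adherence and kept in Dulbecco's modified Eagle medium. Cells were pretreated with compound for 60 min, then challenged with opsonized zymosan. LTC4 in cell-free supernatant was measured by radioimmunoassay 3 h after challenge.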

Mus musculus [4] = assay: Inhibition of 5-lipoxygenase in vivo by the measurement of LTC4 release after intraperitoneal 15 min pretreatment (45 min challenge) of mice with a dose of 20 mg/kg; type: functional; conditions: ip
[5] = Inhibition of 12-HETE mammalian lipoxygenase at a concentration 20 uM; type: functional
Procedure, shortened: (§3)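 Enzyme source was a 100000g supernatant from human polymorphonuclear cells isolated to 95% purity. It was preincubated with or without compound for 10 min at 20 °C in phosphate-buffered saline (pH 8.3) with 0.5 mM MgCl2. The reaction was started with 120 μM arachidonic acid and stopped with citric acid after 5 min. Products were detected by UV at 272 and 232 nm, with PGB2 as internal standard.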

[6] = Inhibition of 5-HETE mammalian lipoxygenase at a concentration 20 uM; type: functional; procedure, shortened: as §3
[7] = Inhibition of LTB4 mammalian lipoxygenase at a concentration 20 uM; type: functional; procedure, shortened: as §3
[8] = Potentiation of 15-HETE mammalian lipoxygenase at a concentration 20 uM; type: functional; procedure, shortened: as §3
Mus musculus [9] = species on record: Mus musculus; assay: In vitro inhibition of zymosan stimulated release of Leukotriene C4 from intact mouse peritoneal macrophages; type: functional; procedure, shortened: as §2
[10] = target: T2, Polyunsaturated fatty acid 5-lipoxygenase (Rattus norvegicus) (UniProt P12527); assay: Inhibitory activity against 5-lipoxygenase in RBL-1 cells at 40 uM concentration; type: cell-based
T2 sequence (whole entry): T1 sequence (P12527 whole entry)
Procedure, shortened: as §1, with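 “Enzyme source was a 100000g supernatant of RBL-1 cells (2.5 × 10^6 cell equivalents). It” for “It”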

[11] = target: T2, Polyunsaturated fatty acid 5-lipoxygenase (Rattus norvegicus); assay: Inhibitory activity against 5-lipoxygenase in RBL-1 cells at a concentration 40 uM.; type: cell-based
Procedure, shortened: as §1, with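 “Enzyme source was a 100000g supernatant of RBL-1 cells (2.5 × 10^6 cell equivalents). It” for “It”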

[12] = Inhibition of 15-HETE mammalian lipoxygenase at a concentration 20 uM; type: functional; procedure, shortened: as §3
[13] = target: T2, Polyunsaturated fatty acid 5-lipoxygenase (Rattus norvegicus); assay: Inhibitory activity against 5-lipoxygenase in RBL-1 cells at a concentration 40 uM; type: cell-based
Procedure, shortened: as §1, with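 “Enzyme source was a 100000g supernatant of RBL-1 cells (2.5 × 10^6 cell equivalents). It” for “It”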

IC50 [1]: 22 µM | IC50 (Mus musculus [3]): > 60 µM
Compound: CCCCCCCCCCC/C=C\C=C\SCCCC(=O)OC
Induction [2]: <3% | inhibition in vivo at 20 mg/kg (Mus musculus [4]): 10%

IC50 [1]: 6.2 µM | inhibition [5]: 0% | inhibition [6]: 58% | inhibition [7]: 60% | Potentiation [8]: 20% | IC50 (Mus musculus [9]): 22 µM
Compound: CCCCCCCC/C=C\C/C=C\C=C\SCCCC(=O)OC
Induction [2]: <3% | inhibition in vivo at 20 mg/kg (Mus musculus [4]): 80%

IC50 [1]: > 20 µM
Compound: COc1ccc2c(c1)c(CC(=O)O)c(C)n2C(=O)c1ccc(Cl)cc1 [INDOMETHACIN]

inhibition [10]: 32%
Compound: CC#CC/C=C\C=C\SCCCC(=O)OC

inhibition [11]: 45%
Compound: CCCCCCCCC#CC/C=C\C=C\Sc1ccccc1C(=O)OC

inhibition [5]: 58% | inhibition [12]: 30% | inhibition [6]: 68% | inhibition [7]: 65%
Compound: CC1=NN(CCOc2ccc3ccccc3c2)C(=O)C1 [NAFAZATROM]
Induction [2]: <3%

Compound: NC1=NN(c2cccc(C(F)(F)F)c2)CC1 [BW-755C]
Induction [2]: 17%

inhibition [13]: 47%
Compound: CCCCCCCC/C=C\C/C=C\C=C\SCCC(=O)OC

IC50 [1]: 7.2 µM
Compound: CCCCCCCC/C=C\C/C=C\C=C\SCCCC(=O)O

inhibition [11]: 21%
Compound: CCCCCCCCC#CC/C=C\C=C\Sc1ccc(C(=O)OC)cc1

— ChEMBL document CHEMBL1124740, “Design, synthesis, and 5-lipoxygenase-inhibiting properties of 1-thio-substituted butadienes” (J Med Chem, 1990)
